For the first test, the system named is T-cell. The experiment in a line: Selectivity index, ratio of CC50 for lymph node T cell to IC50 for lymph node T cell. It counts as functional.
Chain of Phosphatidylinositol 4,5-bisphosphate 3-kinase catalytic subunit gamma isoform (P48736 whole entry, canonical isoform): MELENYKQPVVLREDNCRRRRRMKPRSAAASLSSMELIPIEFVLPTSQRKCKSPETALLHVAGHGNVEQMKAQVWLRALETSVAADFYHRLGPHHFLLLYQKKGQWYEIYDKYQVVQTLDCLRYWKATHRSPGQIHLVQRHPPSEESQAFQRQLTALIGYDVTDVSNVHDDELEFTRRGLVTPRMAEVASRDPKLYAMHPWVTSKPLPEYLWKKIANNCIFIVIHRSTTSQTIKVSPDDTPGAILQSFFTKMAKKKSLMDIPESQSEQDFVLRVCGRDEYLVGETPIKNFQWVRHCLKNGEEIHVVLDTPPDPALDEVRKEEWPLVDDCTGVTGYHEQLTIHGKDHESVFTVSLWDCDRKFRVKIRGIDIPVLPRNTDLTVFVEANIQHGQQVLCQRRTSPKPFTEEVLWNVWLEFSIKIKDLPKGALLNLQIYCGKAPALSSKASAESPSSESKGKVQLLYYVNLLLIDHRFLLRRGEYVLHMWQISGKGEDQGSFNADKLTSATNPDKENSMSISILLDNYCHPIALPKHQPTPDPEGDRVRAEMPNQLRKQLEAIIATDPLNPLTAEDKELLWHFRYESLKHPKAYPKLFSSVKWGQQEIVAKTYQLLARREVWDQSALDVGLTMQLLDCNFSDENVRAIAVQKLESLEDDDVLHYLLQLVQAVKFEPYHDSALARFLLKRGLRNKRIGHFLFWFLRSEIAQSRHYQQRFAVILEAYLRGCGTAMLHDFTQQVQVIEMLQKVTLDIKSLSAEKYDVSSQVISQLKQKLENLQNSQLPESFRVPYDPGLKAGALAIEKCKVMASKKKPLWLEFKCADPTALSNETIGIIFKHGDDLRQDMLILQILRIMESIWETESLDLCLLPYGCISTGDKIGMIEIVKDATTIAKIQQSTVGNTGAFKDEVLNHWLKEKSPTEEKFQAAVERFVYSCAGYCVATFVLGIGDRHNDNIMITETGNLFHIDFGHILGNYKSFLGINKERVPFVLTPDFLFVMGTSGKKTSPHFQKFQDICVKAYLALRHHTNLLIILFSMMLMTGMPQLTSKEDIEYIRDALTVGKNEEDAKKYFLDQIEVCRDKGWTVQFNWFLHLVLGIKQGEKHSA
Consider `C/C=C/C[C@@H](C)[C@@H](O)[C@H]1C(=O)N[C@@H](CC)C(=O)N(C)CC(=O)N(C)[C@@H](CC(C)C)C(=O)N[C@@H](C(C)C)C(=O)N(C)[C@@H](CC(C)C)C(=O)N[C@@H](C)C(=O)N[C@H](C)C(=O)N(C)[C@@H](CC(C)C)C(=O)N(C)[C@@H](CC(C)C)C(=O)N(C)[C@@H](C(C)C)C(=O)N1C` [CYCLOSPORINE], for which the “Ratio CC50/IC50” value came out at 196.86.

Another test has as its target Phosphatidylinositol 4,5-bisphosphate 3-kinase catalytic subunit gamma isoform (Homo sapiens, UniProt P48736). The experiment in a line: Inhibition of PI3Kgamma after 4 hrs. The method in brief:
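Recombinant PI3Kγ incubated 4 h at room temperature with or without compound at final concentrations of 3, 10, 30 and 50 μM.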
For orientation: IC50 means the concentration that gives 50% inhibition. In the case of `CC(=O)Oc1ccccc1C1OC(c2ccc3c(c2)OCCO3)=NN1C(C)=O` (stereo unspecified), the IC50 was 2060 nM. The same measure, in the same setting: the result for `CC(=O)Oc1ccc(Cl)cc1C1OC(c2ccc3c(c2)OCCO3)=NN1C(C)=O` (stereo unspecified) reads 980 nM; that for `CC(=O)Oc1ccc(Br)cc1C1OC(c2ccc3c(c2)OCCO3)=NN1C(C)=O` (stereo unspecified), 1310 nM. On the same count and under the same terms, the result for `CC(=O)Oc1c(Cl)cc(Cl)cc1C1OC(c2ccc3c(c2)OCCO3)=NN1C(C)=O` (stereo unspecified) reads 1750 nM; that for `CC(=O)Oc1c(Br)cc(Br)cc1C1OC(c2ccc3c(c2)OCCO3)=NN1C(C)=O` (stereo unspecified), 1980 nM.
